Reference: ChEMBL document CHEMBL1153034, “Antileishmaniasis activity of flavonoids from Consolida oliveriana” (J Nat Prod, 2009)
Values belong to the compound of their own block, whether it stands above or below them. Activity calls are given as the source filed them. No cut-off for these calls is given here.

How the values were obtained:
Leishmania peruviana [1] = test: Effect on pyruvate catabolite excretion in Leishmania peruviana promastigotes at IC25 after 96 hrs by NMR spectroscopy; format: functional, organism-based
Method in brief: (§1)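 Promastigotes of L. (V.) peruviana or L. (V.) braziliensis in MTL medium (initial 5 × 10⁵ cells/mL) received drug at IC25; controls were untreated. After 96 h at 28 °C, cells were spun down at 1500 rpm for 10 min. Excreted end metabolites in the cell-free medium were identified by ¹H NMR and compared with fresh medium and untreated cultures.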

Leishmania peruviana [2] = test: Inhibition of acetate catabolite excretion in Leishmania peruviana promastigotes at IC25 after 96 hrs by NMR spectroscopy; format: functional; method in brief: as §1
Leishmania peruviana [3] = test: Antileishmanial activity against Leishmania peruviana assessed as induction of death of parasite with distortion of parasite body at IC25 after 96 hrs by transmission electron microscopy; format: functional, organism-based
Method in brief: (§2)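 L. (V.) peruviana MHOM/PE/1984/LC26 or L. (V.) braziliensis MHOM/BR/1975/M2904 promastigotes at 5 × 10⁶ cells/mL in MTL medium plus 10% inactivated FBS, in air at 28 °C, with drug at IC25 for 96 h. Pellets were PBS-washed, fixed 2 h at 4 °C in 2% (v/v) p-formaldehyde-glutaraldehyde in 0.05 M cacodylate (pH 7.4), and examined by TEM against untreated parasites.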

Leishmania braziliensis [4] = test: Antileishmanial activity against extracellular Leishmania braziliensis promastigotes after 72 hrs; format: functional, organism-based
Method in brief: (§3)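 Promastigotes grown in MTL medium plus 10% inactivated FBS, air atmosphere, 28 °C. Compounds at 100, 50, 25, 10 and 1 µM, DMSO 0.1%. Parasites counted in a Neubauer hemocytometer at 24, 48 and 72 h. Average of three separate determinations.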

Leishmania peruviana [5] = test: Inhibition of succinate catabolite excretion in Leishmania peruviana promastigotes at IC25 after 96 hrs by NMR spectroscopy; format: functional; method in brief: as §1
[6] = Ratio of compound IC50 to pentostam IC50 for BALB/c mouse J774.2 cells; format: ADME, cell-based; conditions: read-out: Ratio IC50
J774.2 = test: Cytotoxicity against BALB/c mouse J774.2 cells after 72 hrs by trypan blue assay; format: cell-based
Method in brief: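 J774.2 macrophages in MEM with 10% inactivated FBS, pH 7.2, seeded at 10⁵ cells/mL, 2 days at 37 °C in 5% CO₂. Fresh medium with compound at 100, 50, 25, 10 and 1 µM, 72 h. Dead cells counted by trypan blue (0.1% in phosphate buffer); viability relative to control. IC50 by linear regression of K_c values.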

Leishmania braziliensis [7] = test: Antileishmanial activity against intracellular Leishmania braziliensis amastigotes after 72 hrs by Giemsa staining; format: functional, organism-based
Leishmania peruviana [8] = test: Antileishmanial activity against intracellular Leishmania peruviana amastigotes after 10 days by Giemsa staining
Leishmania peruviana [9] = test: Increase in L-alanine catabolite excretion in Leishmania peruviana promastigotes at IC25 after 96 hrs by NMR spectroscopy; format: functional, organism-based; method in brief: as §1
Leishmania peruviana [10] = test: Antileishmanial activity against Leishmania peruviana assessed as abundance of morphologically altered glycosomes at IC25 after 96 hrs by transmission electron microscopy; format: functional, organism-based
Leishmania peruviana [11] = test: Antileishmanial activity against Leishmania peruviana infected in BALB/c mouse J774.2 cells assessed as decrease in parasite infection rate measured on day 10 relative to control; format: functional; design: scale not given: the % may be the effect or the level left
Leishmania peruviana [12] = test: Effect on glycerol catabolite excretion in Leishmania peruviana promastigotes at IC25 after 96 hrs by NMR spectroscopy; format: functional, organism-based; method in brief: as §1
Leishmania peruviana [13] = test: Antileishmanial activity against Leishmania peruviana in BALB/c mouse J774.2 cells assessed as reduction of morphological conversion to parasite amastigote number per cell measured on day 10 by Giemsa staining relative to control; format: functional; design: scale not given: the % may be the effect or the level left
[14] = Ratio of compound IC50 to glucatim IC50 for BALB/c mouse J774.2 cells; format: ADME, cell-based; conditions: read-out: Ratio IC50
Leishmania peruviana [15] = test: Antileishmanial activity against extracellular Leishmania peruviana promastigotes after 72 hrs; format: functional, organism-based; method in brief: as §3
Leishmania peruviana [16] = test: Antileishmanial activity against Leishmania peruviana assessed as disruption of parasite cytoplasm at IC25 after 96 hrs by transmission electron microscopy; format: functional, organism-based; method in brief: as §2
[17] = Mus musculus, BALB/c, J774.2, 72 h

Compound: MEGLUMINE ANTIMONATE
- IC50 (Leishmania braziliensis [4]): 25.6 µM
- IC50 (J774.2; j774.2): 15.2 µM
- IC50 (Leishmania peruviana [15]): 15.3 µM

Compound: O=c1c(O)c(-c2ccc(O)c(O)c2)oc2cc(O)cc(O)c12 [QUERCETIN]
- IC50 (Leishmania braziliensis [4]; Leishmania braziliensis, 72 h): 30.5 µM
- IC50 (J774.2; [17]): 125 µM
- IC50 (Leishmania peruviana [15]; Leishmania peruviana, 72 h): 60 µM

More lines, main results first:

- IC50 (Leishmania braziliensis [4]; Leishmania braziliensis, 72 h): 46.8 µM
- IC50 (Leishmania peruviana [15]; Leishmania peruviana, 72 h): 11.2 µM
Compound: CC(=O)Oc1cc(OC(C)=O)c2c(=O)c(OC(C)=O)c(-c3ccc(OC(C)=O)c(OC(C)=O)c3)oc2c1
- Activity (Leishmania peruviana [1]): Active
- inhibition (INH) (Leishmania peruviana [2]): 30%
- Activity (Leishmania peruviana [3]): Active
- inhibition (INH) (Leishmania peruviana [5]): 30%
- selectivity ratio [6]: 10
- IC50 (J774.2; [17]): 109 µM
- Activity (Leishmania braziliensis [7]): Active
- Activity (Leishmania peruviana [8]): Active
- Activity (Leishmania peruviana [9]): Active
- Activity (Leishmania peruviana [10]): Active
- Activity (Leishmania peruviana [11]): 40%
- Activity (Leishmania peruviana [12]): Active
- Activity (Leishmania peruviana [13]): 72%
- selectivity ratio [14]: 10
- Activity (Leishmania peruviana [16]): Active

- IC50 (Leishmania braziliensis [4]; Leishmania braziliensis, 72 h): 52.5 µM
- IC50 (Leishmania peruviana [15]; Leishmania peruviana, 72 h): 53.3 µM
Compound: O=c1c(O[C@@H]2O[C@H](CO)[C@H](O)[C@H](O)[C@H]2O)c(-c2ccc(O)cc2)oc2cc(O)cc(O)c12 [TRIFOLIN]
- IC50 (J774.2; [17]): 161 µM

- IC50 (Leishmania braziliensis [4]; Leishmania braziliensis, 72 h): 51.6 µM
- IC50 (Leishmania peruviana [15]; Leishmania peruviana, 72 h): 87 µM
Compound: CC(=O)OC[C@H]1O[C@@H](Oc2c(-c3ccc(O)c(O)c3)oc3cc(O)cc(O)c3c2=O)[C@H](O)[C@@H](O)[C@H]1O
- IC50 (J774.2; [17]): 61.3 µM

- IC50 (Leishmania braziliensis [4]; Leishmania braziliensis, 72 h): 53.6 µM
- IC50 (Leishmania peruviana [15]; Leishmania peruviana, 72 h): 71.3 µM
Compound: O=c1c(O)c(-c2ccc(O)cc2)oc2cc(O)cc(O)c12 [KAEMPFEROL]
- IC50 (J774.2; [17]): 53.7 µM
